Reference: ChEMBL document CHEMBL4017537, “Discovery of a Potent and Specific M. tuberculosis Leucyl-tRNA Synthetase Inhibitor: (S)-3-(Aminomethyl)-4-chloro-7-(2-hydroxyethoxy)benzo[c][1,2]oxaborol-1(3H)-ol (GSK656)” (J Med Chem, 2017)
≈ marks a conversion by molar mass, not a printed value.

What was measured:
[1] = tested on: Mycobacterium tuberculosis; assay: Antimicrobial activity against Mycobacterium tuberculosis H37Rv; assay type: functional
[2] = tested on: cytoplasmic LeuRS; assay: Selectivity index, ratio of EC50 for inhibition of cytoplasmic LeuRS in HepG2 cells assessed as reduction in protein synthesis to MIC for Mycobacterium tuberculosis H37Rv; assay type: toxicity, cell-based; settings: human, read-out: Selectivity Index
In short: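 Ratio of HepG2 protein-synthesis EC50 to MIC against M. tuberculosis H37Rv.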

[3] = target: T1, Leucine--tRNA ligase (Mycobacterium tuberculosis (strain ATCC 25618 / H37Rv), UniProt P9WFV1); assay: Inhibition of Mycobacterium tuberculosis H37Rv N-terminal 6His-tagged LeuRS expressed in Escherichia coli BL21(DE3) assessed as L-[14C]leucine incorporation in to Escherichia coli tRNA after 20 mins by liquid scintillation counting analysis
T1 sequence (P9WFV1 whole entry): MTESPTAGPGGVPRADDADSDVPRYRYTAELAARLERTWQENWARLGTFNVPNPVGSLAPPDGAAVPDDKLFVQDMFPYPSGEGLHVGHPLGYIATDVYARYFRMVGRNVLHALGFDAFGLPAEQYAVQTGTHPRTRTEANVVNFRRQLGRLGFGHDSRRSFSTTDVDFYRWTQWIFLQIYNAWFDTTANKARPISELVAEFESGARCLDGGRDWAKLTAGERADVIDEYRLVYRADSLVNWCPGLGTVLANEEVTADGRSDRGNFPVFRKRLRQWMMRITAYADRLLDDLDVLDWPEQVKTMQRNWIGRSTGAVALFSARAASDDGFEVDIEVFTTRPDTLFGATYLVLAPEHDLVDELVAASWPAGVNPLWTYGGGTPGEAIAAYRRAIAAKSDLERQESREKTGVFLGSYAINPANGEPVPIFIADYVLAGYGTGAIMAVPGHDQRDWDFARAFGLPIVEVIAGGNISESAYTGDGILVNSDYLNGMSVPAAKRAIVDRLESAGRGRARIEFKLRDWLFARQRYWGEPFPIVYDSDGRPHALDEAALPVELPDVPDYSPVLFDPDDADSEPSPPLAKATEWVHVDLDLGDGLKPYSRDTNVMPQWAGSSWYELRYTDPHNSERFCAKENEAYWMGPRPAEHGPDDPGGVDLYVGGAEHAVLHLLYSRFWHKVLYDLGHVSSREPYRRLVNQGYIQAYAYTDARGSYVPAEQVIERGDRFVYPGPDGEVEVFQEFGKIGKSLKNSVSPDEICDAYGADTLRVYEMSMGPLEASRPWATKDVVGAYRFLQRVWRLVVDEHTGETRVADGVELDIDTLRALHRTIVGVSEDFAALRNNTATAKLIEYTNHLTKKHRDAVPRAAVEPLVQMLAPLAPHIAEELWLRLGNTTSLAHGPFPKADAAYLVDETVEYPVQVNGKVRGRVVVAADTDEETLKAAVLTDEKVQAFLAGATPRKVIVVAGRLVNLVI
In short: (§1)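 N-terminal His6-tagged LeuRS expressed in E. coli BL21(DE3), codon-optimized. 50 mM HEPES-KOH pH 8.0, 30 mM MgCl2, 30 mM KCl, 13 μM L-[14C]leucine, 15 μM tRNA (E. coli total; brewer's yeast for human cytoplasmic enzyme), 0.02% BSA, 1 mM DTT, 30 °C. Inhibitor preincubated 20 min, started with 4 mM ATP, TCA-quenched after 7 min, filtered, scintillation counted; four-parameter logistic IC50.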

[4] = target: T2, Leucine--tRNA ligase, cytoplasmic (Homo sapiens, UniProt Q9P2J5); assay: Inhibition of human N-terminal 6His-tagged cytoplasmic LeuRS expressed in Escherichia coli BL21(DE3) assessed as […] after 20 mins by liquid scintillation counting analysis
[5] = tested on: HepG2; assay: Cytotoxicity against human HepG2 cells assessed as reduction in cell viability after 48 hrs by CellTiter-Glo assay; assay type: cell-based; settings: HepG2, 48 h
In short: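 HepG2 cells seeded at 10 000/well in EMEM with 5% FCS and 2 mM glutamine. After 24 h, ten 1:2 serial compound dilutions (0.5% DMSO final) added in duplicate for 48 h. Read-out by CellTiter-Glo luminescence per table footnote; the method text also describes resazurin fluorescence (ex 515/em 590 nm). Sigmoidal variable-slope fit.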

[6] = target: T2, Leucine--tRNA ligase, cytoplasmic; assay: Inhibition of cytoplasmic LeuRS in human HepG2 cells assessed as reduction in protein synthesis preincubated for 48 hrs followed by L-[14C]leucine addition measured after 3 hrs by liquid scintillation counting analysis; assay type: cell-based
In short: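 HepG2 cells in DMEM/10% FCS, 3000 cells/well, exposed to compound dilutions (0.5% DMSO final) for 48 h at 37 °C. Medium then replaced with fresh medium containing 0.5 μCi L-[14C]leucine and the same compound levels for 3 h. Cells trypsinised, precipitated in ice-cold 20% TCA, filtered, washed, scintillation counted; curve-fit EC50; mean of at least duplicates.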

[7] = target: T3, Leucine--tRNA ligase, mitochondrial (Homo sapiens, UniProt Q15031); assay: Inhibition of human N-terminal 6His-tagged mitochondrial LeuRS expressed in Escherichia coli BL21(DE3) assessed as L-[14C]leucine incorporation in to Escherichia coli tRNA after 20 mins by liquid scintillation counting analysis; in short: as §1
T3 sequence (Q15031 whole entry): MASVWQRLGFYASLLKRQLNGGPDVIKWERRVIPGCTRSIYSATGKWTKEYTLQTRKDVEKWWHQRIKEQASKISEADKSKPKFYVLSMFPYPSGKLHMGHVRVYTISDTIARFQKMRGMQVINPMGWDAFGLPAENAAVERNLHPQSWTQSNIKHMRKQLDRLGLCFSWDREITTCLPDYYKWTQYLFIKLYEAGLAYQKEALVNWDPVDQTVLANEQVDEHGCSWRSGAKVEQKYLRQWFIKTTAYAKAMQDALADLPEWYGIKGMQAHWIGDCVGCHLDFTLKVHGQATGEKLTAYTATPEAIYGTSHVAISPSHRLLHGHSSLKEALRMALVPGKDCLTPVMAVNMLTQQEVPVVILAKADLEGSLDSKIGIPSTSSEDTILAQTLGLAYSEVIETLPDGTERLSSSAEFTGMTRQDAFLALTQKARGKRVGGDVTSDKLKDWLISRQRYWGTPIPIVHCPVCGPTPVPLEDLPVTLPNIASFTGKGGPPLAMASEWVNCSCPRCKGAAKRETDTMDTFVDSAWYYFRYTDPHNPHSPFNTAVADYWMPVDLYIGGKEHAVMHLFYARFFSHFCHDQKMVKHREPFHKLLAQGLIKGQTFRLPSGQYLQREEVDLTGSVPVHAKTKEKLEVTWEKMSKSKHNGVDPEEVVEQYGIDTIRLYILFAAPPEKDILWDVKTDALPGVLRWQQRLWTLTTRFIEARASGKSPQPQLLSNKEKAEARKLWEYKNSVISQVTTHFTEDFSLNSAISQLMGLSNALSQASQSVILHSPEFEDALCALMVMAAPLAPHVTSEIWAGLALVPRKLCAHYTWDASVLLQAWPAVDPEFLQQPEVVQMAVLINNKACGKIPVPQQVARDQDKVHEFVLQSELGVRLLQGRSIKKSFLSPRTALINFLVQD

[8] = Clearance in C57BL/6 mouse at 30 mg/kg, iv administered as single dose measured up to 24 hrs by LC-MS/MS analysis; assay type: ADME, organism-based; settings: in vivo
[9] = AUC (0 to 24 hrs) in C57BL/6 mouse at 30 mg/kg administered as single dose via oral gavage by LC-MS/MS analysis; assay type: ADME, organism-based; parameters: time < 24 hr, dose 30 mg/kg, route oral; settings: in vivo
[10] = AUC (0 to infinity) in C57BL/6 mouse at 30 mg/kg, iv administered as single dose measured up to 24 hrs by LC-MS/MS analysis; assay type: ADME, organism-based; parameters: dose 30 mg/kg, time infinity, route intravenous; settings: in vivo
[11] = tested on: Mus musculus; assay: Dose normalized AUC (0 to infinity) in C57BL/6 mouse at 30 mg/kg, iv administered as single dose measured up to 24 hrs by LC-MS/MS analysis; assay type: ADME, organism-based; settings: in vivo
[12] = Tmax in C57BL/6 mouse at 30 mg/kg administered as single dose via oral gavage measured up to 24 hrs by LC-MS/MS analysis; assay type: ADME, organism-based; settings: in vivo
In short: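 C57BL/6 female mice (18−20 g) got one oral gavage dose of 30 mg/kg in 1% methylcellulose. Peripheral whole blood was sampled from 15 min to 24 h postdose, n = 3 mice per time point, and drug concentrations were measured in blood.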

[13] = Half life in C57BL/6 mouse at 30 mg/kg, iv administered as single dose measured up to 24 hrs by LC-MS/MS analysis; assay type: ADME, organism-based; settings: in vivo
[14] = tested on: Mus musculus; assay: Dose normalized AUC (0 to 24 hrs) in C57BL/6 mouse at 30 mg/kg administered as single dose via oral gavage by LC-MS/MS analysis; assay type: ADME, organism-based; settings: in vivo
[15] = Oral bioavailability in C57BL/6 mouse at 30 mg/kg administered as single dose via gavage measured up to 24 hrs by LC-MS/MS analysis; assay type: ADME, organism-based; settings: in vivo
[16] = Cmax in C57BL/6 mouse at 30 mg/kg administered as single dose via oral gavage measured up to 24 hrs by LC-MS/MS analysis; assay type: ADME, organism-based; parameters: dose 30 mg/kg, route oral; settings: in vivo
[17] = tested on: Mycobacterium tuberculosis; assay: Antimicrobial activity against Mycobacterium tuberculosis H37Rv infected in C57BL/6J mouse assessed as 2 log reduction in bacterial load in lungs administered qd for 8 consecutive days starting on day 1 post infection measured 24 hrs post last dose; assay type: functional
[18] = Volume of distribution at steady state in C57BL/6 mouse at 30 mg/kg, iv administered as single dose measured up to 24 hrs by LC-MS/MS analysis; assay type: ADME, organism-based; settings: in vivo, read-out: Vdss
In short: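 C57BL/6 female mice (18−20 g) got one intravenous dose in saline. Whole blood (15 μL) was taken by lateral tail-vein puncture from each of 3 mice at 5, 15 and 30 min and at 1, 2, 4, 8 and 24 h postdose, and drug concentrations were measured in peripheral blood.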

T2 sequence (Q9P2J5 whole entry): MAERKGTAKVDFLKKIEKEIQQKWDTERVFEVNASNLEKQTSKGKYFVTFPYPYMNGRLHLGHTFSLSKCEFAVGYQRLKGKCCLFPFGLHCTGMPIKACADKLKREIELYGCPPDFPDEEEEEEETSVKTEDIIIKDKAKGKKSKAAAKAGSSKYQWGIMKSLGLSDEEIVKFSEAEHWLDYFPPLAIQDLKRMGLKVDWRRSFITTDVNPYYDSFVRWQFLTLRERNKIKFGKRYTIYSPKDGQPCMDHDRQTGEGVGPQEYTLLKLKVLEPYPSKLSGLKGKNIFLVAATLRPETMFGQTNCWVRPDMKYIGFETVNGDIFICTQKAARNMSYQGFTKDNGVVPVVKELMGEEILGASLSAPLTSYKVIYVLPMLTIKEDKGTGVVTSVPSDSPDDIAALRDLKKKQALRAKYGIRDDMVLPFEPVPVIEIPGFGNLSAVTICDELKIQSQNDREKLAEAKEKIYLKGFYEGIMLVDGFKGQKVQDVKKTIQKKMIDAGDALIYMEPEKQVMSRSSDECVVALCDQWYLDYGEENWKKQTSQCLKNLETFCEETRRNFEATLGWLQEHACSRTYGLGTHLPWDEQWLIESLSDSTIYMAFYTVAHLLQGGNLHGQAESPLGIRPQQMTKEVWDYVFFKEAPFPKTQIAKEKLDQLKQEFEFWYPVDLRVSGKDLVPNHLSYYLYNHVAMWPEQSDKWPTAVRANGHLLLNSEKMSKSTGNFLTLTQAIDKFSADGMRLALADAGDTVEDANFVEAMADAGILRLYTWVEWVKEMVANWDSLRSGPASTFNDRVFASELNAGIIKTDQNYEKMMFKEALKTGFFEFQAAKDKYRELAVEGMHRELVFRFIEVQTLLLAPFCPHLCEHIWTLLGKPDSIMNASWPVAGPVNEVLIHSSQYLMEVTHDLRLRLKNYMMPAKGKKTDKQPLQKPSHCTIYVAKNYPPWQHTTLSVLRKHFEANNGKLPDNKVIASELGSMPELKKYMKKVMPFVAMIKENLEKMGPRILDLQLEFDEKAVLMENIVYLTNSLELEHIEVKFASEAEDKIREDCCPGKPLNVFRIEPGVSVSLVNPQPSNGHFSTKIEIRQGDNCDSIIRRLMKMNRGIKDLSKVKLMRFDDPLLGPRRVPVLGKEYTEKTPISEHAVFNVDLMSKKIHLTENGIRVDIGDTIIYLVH

Row | Structure (SMILES) | MIC [1] [µM] | selectivity ratio [2] | IC50 [3] [µM] | IC50 [4] [µM] | EC50 [5] [µM] | EC50 [6] [µM] | IC50 [7] [µM] | also measured
1 | COc1ccc(Cl)c2c1B(O)O[C@@H]2CN | 0.1 (≈ 0.0227 µg/mL) | 1050 | 0.15 | 260 | 327 | 105 | > 300 | 
2 | Cl.NC[C@H]1OB(O)c2c3c(cc(Cl)c21)OCCO3 | 0.08 | 1040 | 0.046 | 96.6 | 69.5 | 82.8 |  | clearance [8]: 6.6 mL/min/kg; AUC(0-t) at 24 h [9]: 37700 ng·h/mL; AUC(0-inf) [10]: 76300 ng·h/mL; AUC/dose [11]: 2.54 µg·h/mL/mg/kg; Tmax [12]: 1 h; half-life [13]: 2.9 h; AUC/dose [14]: 1.26 µg·h/mL; bioavailability [15]: 50%; Cmax [16]: 6210 ng/mL; ED99 [17]: 70 mg/kg; Vd [18]: 1.5 L/kg
3 | NC[C@H]1OB(O)c2c(OCCO)ccc(Br)c21 | 0.08 (≈ 0.0242 µg/mL) | 1450 | 0.12 | 118 | 292 | 116 | > 300 | 
4 | NC[C@H]1OB(O)c2c3c(cc(Br)c21)OCCO3 | 0.03 (≈ 0.009 µg/mL) | 1320 | 0.12 | 118 | 43.2 | 39.5 |  | 
5 | CCOc1ccc(Cl)c2c1B(O)O[C@@H]2CN | 0.1 (≈ 0.0241 µg/mL) | 196 | 0.056 |  | 65.8 | 19.6 | > 300 | 
6 | CCCOc1cc(Cl)c2c(c1)B(O)OC2CN (racemic) | 1.3 (≈ 0.332 µg/mL) |  | 0.25 |  |  |  |  | 
7 | NCC1OB(O)c2c(OCCO)ccc(Br)c21 (racemic) | 0.16 (≈ 0.0483 µg/mL) |  | 0.15 |  |  |  |  | 
8 | CCCCOc1ccc(Br)c2c1B(O)O[C@@H]2CN | 0.45 (≈ 0.141 µg/mL) |  | 0.2 |  |  |  |  | 
9 | NCC1OB(O)c2cc(OCCCO)cc(Br)c21 (racemic) | > 5 |  | 0.37 |  |  |  |  | 
10 | NC[C@@H]1OB(O)c2c3c(cc(Br)c21)OCCO3 | 40 (≈ 12 µg/mL) |  | 4.2 |  |  |  |  | 
